Test results reported in ChEMBL document CHEMBL4765255, “Design and synthesis of Imidazo[1,2-b]pyridazine IRAK4 inhibitors for the treatment of mutant MYD88 L265P diffuse large B-cell lymphoma” (Eur J Med Chem, 2020).
Each block holds one compound with its values, some of them ahead of it. The source made the active and inactive calls.

What was measured:
HT = experiment: Cytotoxicity against human HT cells harboring MYD88 assessed as reduction in cell viability incubated for 72 hrs by CCK-8 assay; assay type: functional, cell-based
Ramos = experiment: Cytotoxicity against human Ramos cells harboring MYD88 assessed as reduction in cell viability incubated for 72 hrs by CCK-8 assay; assay type: functional, cell-based
[1] = molecular target: T1, Interleukin-1 receptor-associated kinase 4 (Homo sapiens, UniProt Q9NWZ3); experiment: Inhibition of recombinant human His-tagged full length IRAK4 expressed in baculovirus expression system using Ser/Thr07 peptide as substrate incubated for 1 hr by Z'lyte assay
T1 sequence (Q9NWZ3 whole entry): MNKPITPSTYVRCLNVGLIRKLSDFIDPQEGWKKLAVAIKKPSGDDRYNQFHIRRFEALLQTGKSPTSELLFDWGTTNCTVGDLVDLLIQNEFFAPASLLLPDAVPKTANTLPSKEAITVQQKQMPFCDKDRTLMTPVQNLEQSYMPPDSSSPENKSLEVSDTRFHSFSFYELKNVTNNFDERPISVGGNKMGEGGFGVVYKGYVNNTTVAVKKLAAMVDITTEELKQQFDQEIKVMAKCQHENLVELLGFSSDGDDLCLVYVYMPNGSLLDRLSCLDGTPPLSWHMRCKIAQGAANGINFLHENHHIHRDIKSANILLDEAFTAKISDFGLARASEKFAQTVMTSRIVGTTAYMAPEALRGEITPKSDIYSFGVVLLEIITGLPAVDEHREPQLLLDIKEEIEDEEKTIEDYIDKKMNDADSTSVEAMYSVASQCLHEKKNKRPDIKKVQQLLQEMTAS

OCI-Ly10 = experiment: Cytotoxicity against human OCILY10 cells harboring MYD88 L265P mutant assessed as reduction in cell viability incubated for 72 hrs by CCK-8 assay; assay type: functional, cell-based; conditions: OCI-Ly10, 72 h
TMD8 [2] = experiment: Cytotoxicity against human TMD8 cells harboring MYD88 L265P mutant assessed as reduction in cell viability incubated for 72 hrs by CCK-8 assay; assay type: functional, cell-based; conditions: TMD8, 72 h
[3] = molecular target: T2, Interleukin-1 receptor-associated kinase 4 (Homo sapiens) (UniProt Q9NWZ3); experiment: Inhibition of IRAK4 in human TMD8 cells assessed as decrease in IKKbeta phosphorylation at 0.3 to 10 uM incubated for 2 hrs by Western blot analysis; assay type: cell-based; conditions: dose 0.3-10 µM
T2 sequence (whole entry): T1 sequence (Q9NWZ3 whole entry)
How it was run: (§1)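 OCI-LY10 or TMD8 cells, about 2×10^6 per well, treated with compound or DMSO for 2 h. Cells washed twice with PBS, lysed, then Western blotted for p-IRAK4 (Thr-345/Ser-346), p-IKKβ and p-p65. Bands quantified densitometrically; significance thresholds p<0.05, 0.01, 0.001.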

[4] = molecular target: T2, Interleukin-1 receptor-associated kinase 4 (Homo sapiens); experiment: Inhibition of IRAK4 in human TMD8 cells assessed as decrease in IRAK4 Thr345/Ser346 phosphorylation incubated for 2 hrs by Western blot analysis; assay type: cell-based; conditions: dose 0.3-10 µM; how it was run: as §1
[5] = molecular target: T2, Interleukin-1 receptor-associated kinase 4 (Homo sapiens); experiment: Inhibition of IRAK4 in human OCILY10 cells assessed as decrease in IRAK4 Thr345/Ser346 phosphorylation incubated for 2 hrs by Western blot analysis; assay type: cell-based; conditions: dose 0.3-10 µM; how it was run: as §1
[6] = molecular target: T2, Interleukin-1 receptor-associated kinase 4 (Homo sapiens); experiment: Inhibition of IRAK4 in human TMD8 cells assessed as decrease in NF-kappaB phosphorylation at 0.3 to 10 uM incubated for 2 hrs by Western blot analysis; assay type: cell-based; conditions: dose 0.3-10 µM; how it was run: as §1
[7] = molecular target: T2, Interleukin-1 receptor-associated kinase 4 (Homo sapiens); experiment: Inhibition of IRAK4 in human OCI-LY10 cells assessed as decrease in NF-kappaB phosphorylation at 0.3 to 10 uM incubated for 2 hrs by Western blot analysis; assay type: cell-based; conditions: OCILY10, dose 0.3-10 µM; how it was run: as §1
[8] = molecular target: Mast/stem cell growth factor receptor Kit (Homo sapiens) (UniProt P10721); experiment: Inhibition of c-Kit (unknown origin) at 0.1 uM incubated for 1 hr by ELISA relative to control
Chain of Mast/stem cell growth factor receptor Kit (Homo sapiens) (P10721 whole entry): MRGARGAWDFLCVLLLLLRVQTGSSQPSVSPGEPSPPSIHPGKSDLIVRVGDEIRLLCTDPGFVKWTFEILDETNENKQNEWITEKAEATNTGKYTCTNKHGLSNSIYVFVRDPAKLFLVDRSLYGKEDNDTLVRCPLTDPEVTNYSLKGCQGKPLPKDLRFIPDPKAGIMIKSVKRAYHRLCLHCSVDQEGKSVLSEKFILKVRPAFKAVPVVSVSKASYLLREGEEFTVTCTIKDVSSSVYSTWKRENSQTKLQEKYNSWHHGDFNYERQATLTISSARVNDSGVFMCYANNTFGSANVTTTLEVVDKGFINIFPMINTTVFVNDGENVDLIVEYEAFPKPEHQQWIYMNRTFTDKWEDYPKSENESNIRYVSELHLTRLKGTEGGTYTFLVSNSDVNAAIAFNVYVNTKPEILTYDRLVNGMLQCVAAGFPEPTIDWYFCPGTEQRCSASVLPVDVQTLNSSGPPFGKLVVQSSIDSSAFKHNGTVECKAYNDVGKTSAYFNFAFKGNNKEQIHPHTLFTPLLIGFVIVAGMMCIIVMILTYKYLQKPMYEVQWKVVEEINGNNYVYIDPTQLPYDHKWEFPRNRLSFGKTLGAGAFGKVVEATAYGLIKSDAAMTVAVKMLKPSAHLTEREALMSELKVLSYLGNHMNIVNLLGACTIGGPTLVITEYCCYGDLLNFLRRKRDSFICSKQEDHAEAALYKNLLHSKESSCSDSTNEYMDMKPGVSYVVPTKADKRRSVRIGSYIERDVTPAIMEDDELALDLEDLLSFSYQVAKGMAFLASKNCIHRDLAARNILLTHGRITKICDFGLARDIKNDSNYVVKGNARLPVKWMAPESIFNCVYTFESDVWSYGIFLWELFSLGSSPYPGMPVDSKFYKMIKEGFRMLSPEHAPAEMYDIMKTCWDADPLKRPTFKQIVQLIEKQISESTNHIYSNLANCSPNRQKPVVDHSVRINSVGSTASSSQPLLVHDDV
How it was run: (§2)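 Part of a 20-kinase panel tested at 0.1 μM compound. Kinase inhibition measured by ELISA following previously described protocols.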

TMD8 [9] = experiment: Cytotoxicity against human TMD8 cells harboring MYD88 L265P mutant assessed as combination index at 0.3 uM in presence of ibrutinib incubated for 72 hrs by CCK-8 assay; assay type: functional
How it was run: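 TMD8 cells (RPMI1640, 10% FBS, penicillin–streptomycin, 0.05 mM 2-mercaptoethanol, 37 °C, 5% CO2), seeded at 10000-12000 cells/well, exposed to ibrutinib plus IRAK4 inhibitor at varied concentrations for 72 h. Viability read by CCK-8; combination index computed with CalcuSyn, CI below 1 taken as synergy.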

[10] = molecular target: T2, Interleukin-1 receptor-associated kinase 4 (Homo sapiens); experiment: Inhibition of IRAK4 in human OCI-LY10 cells assessed as decrease in IKKbeta phosphorylation at 0.3 to 10 uM incubated for 2 hrs by Western blot analysis; assay type: cell-based; conditions: OCILY10, dose 0.3-10 µM; how it was run: as §1
[11] = tested on: Receptor-type tyrosine-protein kinase FLT3 (Homo sapiens), P36888 [UNDEFINED MUTATION]; experiment: Inhibition of FLT3-ITD mutant (unknown origin) at 0.1 uM incubated for 1 hr by ELISA relative to control; how it was run: as §2
Chain of Receptor-type tyrosine-protein kinase FLT3 (Homo sapiens), P36888 [UNDEFINED MUTATION] (P36888 whole entry, looked up, change not shown): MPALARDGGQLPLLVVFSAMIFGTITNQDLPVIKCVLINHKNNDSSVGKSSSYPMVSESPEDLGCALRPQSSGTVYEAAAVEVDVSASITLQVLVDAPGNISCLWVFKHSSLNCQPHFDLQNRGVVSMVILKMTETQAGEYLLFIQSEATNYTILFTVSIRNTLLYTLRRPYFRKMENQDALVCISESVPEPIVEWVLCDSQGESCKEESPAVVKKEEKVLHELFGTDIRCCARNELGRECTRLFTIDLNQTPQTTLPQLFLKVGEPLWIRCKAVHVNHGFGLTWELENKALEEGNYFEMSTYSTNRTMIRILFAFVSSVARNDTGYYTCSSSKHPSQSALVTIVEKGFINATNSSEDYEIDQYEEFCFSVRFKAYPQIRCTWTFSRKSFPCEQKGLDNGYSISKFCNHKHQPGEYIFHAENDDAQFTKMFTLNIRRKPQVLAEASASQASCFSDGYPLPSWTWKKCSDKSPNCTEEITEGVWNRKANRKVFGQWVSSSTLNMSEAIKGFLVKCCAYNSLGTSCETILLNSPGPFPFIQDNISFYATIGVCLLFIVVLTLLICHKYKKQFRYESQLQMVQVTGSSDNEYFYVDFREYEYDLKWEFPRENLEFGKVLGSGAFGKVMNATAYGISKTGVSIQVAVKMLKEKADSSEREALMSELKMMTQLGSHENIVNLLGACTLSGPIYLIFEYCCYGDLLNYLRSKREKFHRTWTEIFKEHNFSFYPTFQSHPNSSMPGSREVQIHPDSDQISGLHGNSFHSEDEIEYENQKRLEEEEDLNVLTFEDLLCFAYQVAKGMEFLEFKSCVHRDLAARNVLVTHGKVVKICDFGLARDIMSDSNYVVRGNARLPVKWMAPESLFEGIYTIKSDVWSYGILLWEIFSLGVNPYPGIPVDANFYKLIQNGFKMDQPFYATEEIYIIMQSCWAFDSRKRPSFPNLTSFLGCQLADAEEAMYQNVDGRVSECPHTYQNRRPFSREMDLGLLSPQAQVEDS

[12] = molecular target: Receptor-type tyrosine-protein kinase FLT3 (Homo sapiens) (UniProt P36888); experiment: Inhibition of FLT3 (unknown origin) at 0.1 uM incubated for 1 hr by ELISA relative to control; how it was run: as §2
Chain of Receptor-type tyrosine-protein kinase FLT3 (Homo sapiens) (P36888 whole entry): as the sequence (P36888 whole entry, looked up, change not shown) above

Structure (SMILES): Cn1cc(NC(=O)c2cnc3ccc(N4CCC[C@@H](N)C4)nn23)c(C(F)F)n1
IC50 (HT): 41.7 µM
IC50 (Ramos): 44.3 µM
IC50 [1]: 0.0087 µM
IC50 (OCI-Ly10): 10.7 µM
IC50 (TMD8 [2]): 17.8 µM

Structure (SMILES): Cn1cc(NC(=O)c2ncn3ccc(N4CCC[C@@H](N)C4)nc23)c(C(F)F)n1
IC50 (HT): > 50 µM
IC50 (Ramos): > 50 µM
IC50 [1]: > 1 µM
IC50 (OCI-Ly10): > 50 µM
IC50 (TMD8 [2]): > 50 µM

Structure (SMILES): Cn1cc(NC(=O)c2cnc3ccc(N[C@@H]4CCCNC4)nn23)c(C(F)(F)F)n1
IC50 (HT): > 50 µM
IC50 (Ramos): > 50 µM
IC50 [1]: 0.0235 µM
IC50 (OCI-Ly10): 2.8 µM
IC50 (TMD8 [2]): 5.9 µM

IC50 [1]: > 1 µM
Structure (SMILES): Cn1cc(NC(=O)c2cnc3ccc(N4CC[C@@H](N)C4)nn23)c(C(F)F)n1

Structure (SMILES): Cn1cc(NC(=O)c2cnc3ccc(N[C@@H]4CCCNC4)nn23)c(C(F)F)n1
inhibition [3]: Active
inhibition [4]: Dose-dependent effect
inhibition [5]: Dose-dependent effect
inhibition [6]: Active
IC50 (HT): 40.1 µM
IC50 (Ramos): 11.4 µM
inhibition [7]: Active
IC50 [1]: 0.0013 µM
IC50 (OCI-Ly10): 0.7 µM
inhibition [8]: > 50%
CI (TMD8 [9]): 0.13
IC50 (TMD8 [2]): 1.2 µM
inhibition [10]: Active
inhibition [11]: > 50%
inhibition [12]: > 50%

Structure (SMILES): Cn1cc(NC(=O)c2cnc3ccc(NCCN)nn23)c(C(F)F)n1
IC50 (HT): > 50 µM
IC50 (Ramos): > 50 µM
IC50 [1]: 0.0175 µM
IC50 (OCI-Ly10): 8.8 µM
IC50 (TMD8 [2]): 17.7 µM

Structure (SMILES): Cn1cc(NC(=O)c2cnc3ccc(N[C@@H]4CCCCNC4)nn23)c(C(F)F)n1
IC50 (HT): 35.9 µM
IC50 (Ramos): 7.2 µM
IC50 [1]: 0.009 µM
IC50 (OCI-Ly10): 0.8 µM
IC50 (TMD8 [2]): 1.2 µM

Structure (SMILES): CCn1cc(NC(=O)c2cnc3ccc(N[C@@H]4CCCNC4)nn23)c(C(F)(F)F)n1
IC50 (HT): > 50 µM
IC50 (Ramos): > 50 µM
IC50 [1]: 0.0323 µM
IC50 (OCI-Ly10): 3.6 µM
IC50 (TMD8 [2]): 6.1 µM

IC50 [1]: 0.0655 µM
Structure (SMILES): Cn1cc(NC(=O)c2cnc3ccc(N4CCNCC4)nn23)c(C(F)F)n1

IC50 [1]: 0.0522 µM
Structure (SMILES): O=C(Nc1cn(C2CCNCC2)nc1C(F)(F)F)c1cnc2ccc(N[C@@H]3CCCNC3)nn12

IC50 [1]: 0.0803 µM
Structure (SMILES): Cn1cc(NC(=O)c2cnc3ccc(N4CCC(N)CC4)nn23)c(C(F)F)n1

IC50 [1]: 0.077 µM
Structure (SMILES): CC(C)n1cc(NC(=O)c2cnc3ccc(N[C@@H]4CCCNC4)nn23)c(C(F)(F)F)n1

IC50 [1]: > 1 µM
Structure (SMILES): Cc1nn(C)cc1NC(=O)c1cnc2ccc(N[C@@H]3CCCNC3)nn12

IC50 [1]: > 1 µM
Structure (SMILES): Cc1nn2ccc(N[C@@H]3CCCNC3)nc2c1C(=O)Nc1cn(C)nc1C(F)F

Structure (SMILES): Cn1cc(NC(=O)c2cnc3ccc(N[C@@H]4CCCNC4)nn23)c(C#N)n1
IC50 (HT): > 50 µM
IC50 (Ramos): 28.8 µM
IC50 [1]: 0.0408 µM
IC50 (OCI-Ly10): 5.8 µM
IC50 (TMD8 [2]): 14.8 µM

Structure (SMILES): Cn1cc(NC(=O)c2cnc3ccc(N[C@@H]4CCNC4)nn23)c(C(F)F)n1
IC50 (HT): > 50 µM
IC50 (Ramos): 45 µM
IC50 [1]: 0.0077 µM
IC50 (OCI-Ly10): 3.6 µM
IC50 (TMD8 [2]): 8.3 µM

Structure (SMILES): O=C(Nc1cn(C2CCOCC2)nc1C(F)(F)F)c1cnc2ccc(N[C@@H]3CCCNC3)nn12
IC50 (HT): > 50 µM
IC50 (Ramos): > 50 µM
IC50 [1]: 0.0497 µM
IC50 (OCI-Ly10): 10.5 µM
IC50 (TMD8 [2]): 11.1 µM

Structure (SMILES): Cn1cc(NC(=O)c2cnc3ccc(N[C@H]4CCCNC4)nn23)c(C(F)F)n1
IC50 (HT): > 50 µM
IC50 (Ramos): > 50 µM
IC50 [1]: 0.0362 µM
IC50 (OCI-Ly10): 22.3 µM
IC50 (TMD8 [2]): 22.3 µM

IC50 [1]: > 1 µM
Structure (SMILES): Cc1nc2ccc(N[C@@H]3CCCNC3)nn2c1C(=O)Nc1cn(C)nc1C(F)F

IC50 [1]: 0.0125 µM
Structure (SMILES): Cn1cc(NC(=O)c2cnc3ccc(N[C@@H]4CCCNC4)nn23)c(C(N)=O)n1

IC50 [1]: > 1 µM
Structure (SMILES): CN(c1ccc2ncc(C(=O)Nc3cn(C)nc3C(F)F)n2n1)[C@@H]1CCCNC1

Structure (SMILES): Cn1cc(NC(=O)c2cnn3ccc(N4CCC[C@@H](N)C4)nc23)c(C(F)F)n1
IC50 (HT): 29.2 µM
IC50 (Ramos): 19 µM
IC50 [1]: 0.0093 µM
IC50 (OCI-Ly10): 5.5 µM
IC50 (TMD8 [2]): 7.3 µM
